Screens: PubChem, several laboratories
NR2E3 ag-1 = agonists of human nuclear receptor NR2E3 | Q9Y5X4 | AID 2300 | GST-NR2E3/biotin-RetCOR TR-FRET, 1536-well | inhibition of corepressor binding, % at 4.78 µM | 0.12% of 320,000 active;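 active means percent inhibition above the cutoff of mean plus 3 SD of all tested compounds, set per screening campaign, cut at about 20% in these data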;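 further: 0% = DMSO wells and 100% = biotin wells as full block of FRET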
Target sequence (Q9Y5X4 whole entry, looked up): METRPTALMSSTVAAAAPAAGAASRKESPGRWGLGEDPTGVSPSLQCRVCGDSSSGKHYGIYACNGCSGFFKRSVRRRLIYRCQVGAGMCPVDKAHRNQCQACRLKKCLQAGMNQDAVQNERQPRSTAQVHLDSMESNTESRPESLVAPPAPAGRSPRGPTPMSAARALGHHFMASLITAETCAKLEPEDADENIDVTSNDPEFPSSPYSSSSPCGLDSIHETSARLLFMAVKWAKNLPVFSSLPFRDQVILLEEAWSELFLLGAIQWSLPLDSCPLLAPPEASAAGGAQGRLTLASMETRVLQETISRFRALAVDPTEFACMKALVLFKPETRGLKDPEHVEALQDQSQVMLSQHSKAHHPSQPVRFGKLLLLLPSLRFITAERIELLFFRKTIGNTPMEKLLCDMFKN
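Test system: GST-NR2E3 and biotin-RetCOR proteins | Quantity: 1.35 nM GST-tagged NR2E3 final | Medium: Tris pH 7.5 | Also added: 7 nM biotin-RetCOR | Dosing: Compound at 4.8 µM, single dose | Timing: 5 h at 4 °C | Detection: Time-resolved FRET | Read-out basis: Percent inhibition | Benchmarks: Biotin wells as high control, 0.6% DMSO wells as low control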
MC4R ag barr = human MC4R agonism via beta-arrestin | P32245 | U2OS MC4R beta-arrestin complementation, luminescence; percent of melanotan II response, DMSO zero | activation, % at 8.9 µM | 0.98% of 360,000 active | AID 540308;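 active means activation above a per-plate cutoff, the mean activation of sample wells on that plate plus 3 SD, cut at about 8% in these data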
NR2E3 ag-2 = human photoreceptor-specific nuclear receptor agonism. Q9Y5X4. CHO-S Gal4-NCOR/VP16-NR2E3 two-hybrid, luciferase. inhibition of corepressor binding, % at 3.98 µM. 0.35% of 360,000 active. AID 602229;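 active means inhibition above the mean of all tested compounds plus 3 SD, cut at about 70% in these data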;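 further: 0% = DMSO with NR2E3 transfected cells and 100% = cells lacking NR2E3 construct; higher means lower luciferase signal from less NR2E3 corepressor binding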
MC4R antag cAMP = blocks human MC4R cAMP signaling; P32245; MC4R-expressing cells, MTII-stimulated cAMP, LANCE TR-FRET; inhibition, % at 6.5 µM; 0.48% of 360,000 active; AID 540295;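 active means inhibition above its plate's cutoff, the mean of tested wells on that plate plus 3 SD, cut at about 29% in these data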;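 further: 0% = Melanotan II alone and 100% = Melanotan II plus saturating MCL0020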
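Assay system: human MC4R-expressing U2OS cells; reagent: Melanotan II stimulation of cells; dosing: 6.5 µM single dose; timing: compound 30 min, challenge 1 h, detection 1 h; signal: TR-FRET cAMP assay; replicates: one well per compound, no replicates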
NR1D1 modulator = modulates human Rev-erb alpha binding to DNA; P20393; activity, % at 10 µM; 0.79% of 370,000 active; Rev-erbα–FITC-DNA binding, fluorescence polarization, 90 min; AID 1259318;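 active means activity above about 14%, limit read from the data; passing the limit was not always enough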;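 further: 0% = DMSO wells with 35 nM protein and 100% = DMSO wells with 750 nM protein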
PG9 binder = PG9 antibody binding by small molecule; AID 624416; 0.43% of 360,000 active; TR-FRET gp120-PG9 antibody binding; inhibition, % at 6.7 µM; in the data active means inhibition above about 8.5%
U2OS cAMP counter = U2OS forskolin cAMP inhibition counter-screen | shares compounds with MC4R antag cAMP | parental U2OS, LANCE TR-FRET | inhibition, % at 6.5 µM | 26% of 1,600 active | AID 602193;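 active means mean inhibition over triplicates above the low-control well mean plus 3 SD, set per campaign, cut at about 13% in these data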;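 further: signal is single emission at 671 nm which falls as cellular cAMP rises; 0% = forskolin-stimulated wells and 100% = buffer without forskolin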
MC4R antag conf = human MC4R cAMP antagonism confirmation. shares compounds with MC4R antag cAMP. MC4R-expressing cells, MTII-stimulated cAMP, TR-FRET. inhibition, % at 6.5 µM. 27% of 1,600 active. AID 602195; in the data active means inhibition above about 29%;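 further: 0% = agonist stimulated wells alone and 100% = agonist stimulated wells plus saturating reference antagonist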
Numbers without * were called inactive; . = not tested or not shown. A selection: hits, their analogues and other compounds. The true share with any hit is near 2.7%.

SMILES | NR2E3 ag-1 | MC4R ag barr | NR2E3 ag-2 | MC4R antag cAMP | NR1D1 modulator | PG9 binder | U2OS cAMP counter | MC4R antag conf
Cc1c(C(=O)Nc2ccc(S(=O)(=O)Nc3ncccn3)cc2)oc2ccccc12 | 2 | -2 | 18 | 16 | -7 | 3 | . | .
Cc1ccc(-n2nc3c(c2NC(=O)c2ccc(S(=O)(=O)N4CCOCC4)cc2)CSC3)c(C)c1 | 0 | 1 | 7 | 32* | . | . | -1 | -2
CCOC(=O)C1=C(COC(=O)CNS(=O)(=O)c2ccc(NC(C)=O)cc2)NC(=O)NC1C (centres undefined) | . | 1 | 10 | -1 | 6 | 0 | . | .
O=C(NC1CCSC1=O)c1ccc(Oc2cccc(C(F)(F)F)c2)nc1 (centres undefined) | 1 | 0 | 16 | 12 | 4 | -1 | . | .
Cc1nc(NCCNC(=O)c2ccco2)c2c(C)c(C)sc2n1 | 2 | 0 | -11 | -7 | -7 | -1 | . | .
O=C(O)c1cccc(OS(=O)(=O)c2cc(Br)ccc2Br)c1 | 3 | 0 | -28 | 8 | -7 | 0 | . | .
COc1cccc(CNS(=O)(=O)/C=C/c2ccc(OC)c(OC)c2)c1 | 0 | -3 | 15 | 34* | 6 | -1 | 0 | 6
COc1cccc(CNC(=O)[C@H](CC(C)C)NC(=O)N2CCn3c2nc2ccccc23)c1 | 1 | 0 | -9 | 2 | 5 | -2 | . | .
Cc1ccc(-c2cn3cccnc3n2)cc1NC(=O)c1cccs1 | -1 | 2 | -9 | 30* | 4 | 1 | -5 | -15
NC(=O)[C@@H]1CCCN1C(=O)c1cc(COc2ccc3c(c2)CCCC3)on1 | . | 1 | -47 | 5 | 8 | 0 | . | .
Cc1ccc(S(=O)(=O)N(C)c2ccc(C(=O)NCC(c3ccccc3)N3CCCC3)cc2)cc1 (centres undefined) | . | 0 | -14 | 8 | 2 | 1 | . | .
CC1Cc2ccccc2N1C(=O)COC(=O)c1cccc(Br)c1 (centres undefined) | 2 | 2 | -7 | -1 | 0 | -1 | . | .
CCOc1cc(/C=C(/C#N)C(=O)Nc2ccc(OC)cc2)ccc1OCc1ccc(C(=O)O)cc1 | 2 | -1 | -18 | -2 | 2 | -1 | . | .
O=C(O)COc1ccccc1/C=N/NC(=O)c1cccc(S(=O)(=O)Nc2cccc(Cl)c2)c1 | -1 | -2 | -9 | 3 | 0 | -2 | . | .
CCC(C)Nc1nc(Cl)nc(N(C#N)CN2C(=O)c3ccccc3S2(=O)=O)n1 (centres undefined) | 1 | -1 | -23 | 48* | -1 | -2 | 23* | 40*
CN1C(=O)CC(C(=O)Nc2ccccc2F)SC1=Nc1ccc2c(c1)OCO2 (centres undefined) | -4 | 1 | 4 | 33* | 0 | -1 | 2 | -1
Cc1ccc2[nH]c(O)c(N=NC(=O)c3ccc(NS(=O)(=O)c4cccs4)cc3)c2c1 | -5 | 4 | -45 | 34* | -30 | 0 | -3 | -17
COC(=O)CSc1nnc(-c2ccc(S(=O)(=O)N3CCCCC3)cc2)o1 | -1 | -2 | -24 | 33* | -1 | 1 | 13 | 44*
Clc1ccc(N2CCN(c3ccnc(Cl)n3)CC2)cc1 | 2 | -1 | -23 | 4 | 4 | 0 | . | .
O=C(NCc1nc(-c2ccc(C(F)(F)F)cc2)no1)c1cccs1 | 3 | 1 | 7 | 9 | 0 | -2 | . | .
COc1ccccc1NC(=O)c1cc(S(=O)(=O)N2CCCCCC2)ccc1F | -1 | -4 | -25 | 7 | -3 | 1 | . | .
O=C(CN(c1cccc(C(F)(F)F)c1)S(=O)(=O)c1ccc(Cl)c([N+](=O)[O-])c1)NCc1ccc(F)cc1 | 3 | 1 | 5 | 29* | -2 | -1 | 18* | 57*
COc1ccc(N2CCN(CCC(=O)c3ccc4ccccc4c3)CC2)cc1 | 3 | -1 | 0 | 29* | 6 | 1 | 7 | 3
O=C(CCCn1c(SCC(=O)NCC2CCCO2)nc2ccccc2c1=O)NCc1ccccc1 (centres undefined) | -1 | -2 | -15 | 0 | 1 | 1 | . | .
O=C(COC(=O)c1cc(S(=O)(=O)N2CCOCC2)ccc1O)Nc1cc(S(=O)(=O)N2CCCC2)ccc1Cl | 3 | 1 | -22 | 30* | 3 | -2 | 4 | 8
CCCS(=O)(=O)NC(=O)C1(C)CCCN(C(=O)c2ccc(F)cc2Cl)C1 (centres undefined) | . | 0 | -39 | -2 | . | . | . | .
